Measurements as given in ChEMBL document CHEMBL1121528, “Synthesis and pharmacology of 8-amino-3-(cyclopropylmethyl)-1,2,3,4,5,6-hexahydro-cis-6,11-dimethyl-2,6-methano-3-benzazocine and related compounds” (1980).
The source made the active and inactive calls. No cut-off for these calls is given here.

Columns and labels:
Mus musculus [1] = assay: Effective dose required for its agonist activity in mouse by acetylcholine writhing test after sc administration; type: functional
Procedure, shortened: (§1)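 Agonist (analgesic) screens: modified D'Amour-Smith tail-flick, phenylquinone-induced writhing, acetylcholine-induced writhing (mouse), and rat bradykinin test. Compounds given sc or po.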

Rattus norvegicus [2] = assay: Analgesic dose required for its phenazocine antagonistic activity in rat after peroral administration; type: functional
Procedure, shortened: (§2)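 Narcotic antagonist activity in rats by the Harris–Pierson tail-flick procedure against phenazocine, with compounds given orally. AD50 reported in mg/kg with 95% confidence limits, calculated as free base.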

Rattus norvegicus [3] = assay: Analgesic dose required for its phenazocine antagonistic activity in rat after peroral administration; I = inactive at 40; type: functional, organism-based; procedure, shortened: as §2
Rattus norvegicus [4] = assay: Effective dose required for its agonist activity in rat bradykinin test after sc administration; type: functional; procedure, shortened: as §1
Mus musculus [5] = assay: Effective dose required for its agonist activity in mouse by phenylquinone test after sc administration; type: functional; procedure, shortened: as §1
Rattus norvegicus [6] = species on record: Rattus norvegicus; assay: Analgesic dose required for its narcotic activity in morphine; type: functional
Rattus norvegicus [7] = assay: Analgesic dose required for its narcotic activity in meperidine after sc administration; type: functional
Rattus norvegicus [8] = assay: Analgesic dose required for its narcotic activity morphine after po administration; type: functional
Mus musculus [9] = assay: Effective dose required for its agonist activity in phenylquinone test after po administration; type: functional; procedure, shortened: as §1
Rattus norvegicus [10] = assay: Effective dose required for its agonist activity in rat tail flick test after sc administration; I = inactive; type: functional, organism-based; procedure, shortened: as §1
Rattus norvegicus [11] = assay: Analgesic dose required for its narcotic activity in Phenazocine after sc administration; type: functional
Mus musculus [12] = assay: Effective dose required for its agonist activity in acetylcholine test after po administration; type: functional; procedure, shortened: as §1
Mus musculus [13] = assay: Effective dose required for its agonist activity in acetylcholine test after sc administration; type: functional; procedure, shortened: as §1
Rattus norvegicus [14] = assay: Analgesic dose required for its narcotic activity in Phenazocine after po administration; type: functional
Rattus norvegicus [15] = assay: Analgesic dose required for its narcotic activity in meperidine after po administration; type: functional
Rattus norvegicus [16] = assay: Effective dose required for its agonist activity in rat bradykinin test after po administration; type: functional; procedure, shortened: as §1
Rattus norvegicus [17] = assay: Analgesic dose required for its narcotic activity in morphine after sc administration; type: functional
Rattus norvegicus [18] = assay: Analgesic dose required for its phenazocine antagonistic activity in rat after peroral administration; ? = Questionable activity; type: functional, organism-based; procedure, shortened: as §2
Rattus norvegicus [19] = assay: analgesic dose required for its phenazocine antagonistic activity in rat after peroral administration; I = inactive; type: functional, organism-based; procedure, shortened: as §2
Mus musculus [20] = assay: Effective dose required for its agonist activity in Phenylquinone writhing test after sc administration; type: functional; procedure, shortened: as §1
Rattus norvegicus [21] = species on record: Rattus norvegicus; assay: Tested for peroral analgesic dose required for its narcotic activity in meperidine; type: functional
Rattus norvegicus [22] = assay: Analgesic dose required for its narcotic activity morphine after peroral administration; type: functional
Rattus norvegicus [23] = assay: Analgesic dose required for its narcotic activity in Phenazocine after peroral administration; type: functional
Rattus norvegicus [24] = assay: Analgesic dose required for its narcotic activity in meperidine after peroral administration; type: functional
Rattus norvegicus [25] = assay: Effective dose required for its agonist activity in bradykinin test after sc administration; type: functional; procedure, shortened: as §1

Work on `CC(C)CN1CC[C@]2(C)c3cc(N)ccc3CC1[C@@H]2C` yielded an ED50 (Mus musculus [1]) of 1.5 mg/kg and an AD50 (Rattus norvegicus [2]) of 9.4 mg/kg.
`C[C@H]1C2Cc3ccc(N(C)C)cc3[C@@]1(C)CCN2CC1CC1` was tested, and the ED50 (Mus musculus [1]) was 0.79 mg/kg.
`CCCCNc1ccc2c(c1)[C@@]1(C)CCN(CC3CC3)C(C2)[C@@H]1C` was tested, and the AD50 (Rattus norvegicus [3]) was “inactive” and the ED50 (Mus musculus [1]) was 1 mg/kg.
Work on `C[C@H]1C2Cc3ccc(N)cc3[C@@]1(C)CCN2CC1CC1` yielded an ED50 (Rattus norvegicus [4]) of 1.2 mg/kg, an ED50 (Mus musculus [5]) of 1.4 mg/kg and an AD50 (Rattus norvegicus [6]) of 3.7 mg/kg. For the same molecule, the AD50 (Rattus norvegicus [7]) was 2 mg/kg, the AD50 (Rattus norvegicus [8]) was 15 mg/kg and the ED50 (Mus musculus [9]) was 7.2 mg/kg. The ED50 (Rattus norvegicus [10]) was “inactive”, the AD50 (Rattus norvegicus [11]) was 2.7 mg/kg and the ED50 (Mus musculus [12]) was 3.2 mg/kg. It also gave an ED50 (Mus musculus [13]) of 0.8 mg/kg, an AD50 (Rattus norvegicus [14]) of 10 mg/kg and an AD50 (Rattus norvegicus [15]) of 8.8 mg/kg. For the same molecule, the ED50 (Rattus norvegicus [16]) was 8.1 mg/kg.
With `CCCN1CC[C@]2(C)c3cc(N)ccc3CC1[C@@H]2C` the ED50 (Mus musculus [1]) was 5.6 mg/kg and the AD50 (Rattus norvegicus [2]) was 2 mg/kg.
`CNc1ccc2c(c1)[C@@]1(C)CCN(CC3CC3)C(C2)[C@@H]1C` was tested, and the ED50 (Mus musculus [1]) was 0.44 mg/kg and the AD50 (Rattus norvegicus [2]) was 1.35 mg/kg.
In the case of `CC(C)=CCN1CC[C@]2(C)c3cc(O)ccc3C[C@H]1[C@H]2C` [(+)-PENTAZOCINE], the ED50 (Rattus norvegicus [4]) was 2.6 mg/kg, the ED50 (Mus musculus [5]) was 3.8 mg/kg and the AD50 (Rattus norvegicus [7]) was 3.9 mg/kg. The AD50 (Rattus norvegicus [8]) was 140 mg/kg, the ED50 (Mus musculus [9]) was 95 mg/kg and the ED50 (Rattus norvegicus [10]) was “inactive”. It also gave an AD50 (Rattus norvegicus [11]) of 6.3 mg/kg, an AD50 (Rattus norvegicus [17]) of 9 mg/kg and an AD50 (Rattus norvegicus [14]) of 76 mg/kg. For the same molecule, the AD50 (Rattus norvegicus [15]) was 68 mg/kg and the Protection (Rattus norvegicus [16]) was 40 mg/kg.
In the case of `CCCNc1ccc2c(c1)[C@@]1(C)CCN(CC3CC3)C(C2)[C@@H]1C`, the ED50 (Mus musculus [1]) was 1.2 mg/kg and the AD50 (Rattus norvegicus [18]) was “Questionable activity”.
For `C[C@H]1C2Cc3ccc(NCc4ccccc4)cc3[C@@]1(C)CCN2CC1CC1`, the AD50 (Rattus norvegicus [2]) was 1 mg/kg.
With `C[C@H]1C2Cc3ccc(N)cc3[C@@]1(C)CCN2` the ED50 (Mus musculus [1]) was 6.1 mg/kg and the AD50 (Rattus norvegicus [19]) was “inactive”.
`C=CCN1CC[C@]2(C)c3cc(N)ccc3CC1[C@@H]2C` gave an ED50 (Mus musculus [1]) of 2.5 mg/kg and an AD50 (Rattus norvegicus [2]) of 1.5 mg/kg.
`C[C@H]1C2Cc3ccc([N+](=O)[O-])cc3[C@@]1(C)CCN2CC1CC1.Cl` gave an ED50 (Mus musculus [20]) of 24 mg/kg and an AD50 (Rattus norvegicus [21]) of 9.6 mg/kg.
Molecule `C[C@H]1[C@H]2Cc3ccc(O)cc3[C@]1(C)CCN2CC1CC1` [CYCLAZOCINE] has an AD50 (Rattus norvegicus [22]) of 4.3 mg/kg, an AD50 (Rattus norvegicus [23]) of 3.1 mg/kg and an ED50 (Mus musculus [5]) of 0.04 mg/kg. For the same molecule, the AD50 (Rattus norvegicus [7]) was 0.019 mg/kg, the ED50 (Mus musculus [9]) was 3.6 mg/kg and the ED50 (Rattus norvegicus [10]) was “inactive”. It also gave an AD50 (Rattus norvegicus [11]) of 0.028 mg/kg, an AD50 (Rattus norvegicus [17]) of 0.029 mg/kg and an ED50 (Rattus norvegicus [16]) of 3.7 mg/kg. It also gave an AD50 (Rattus norvegicus [24]) of 4.2 mg/kg and an ED50 (Rattus norvegicus [25]) of 0.04 mg/kg.
For `CCNc1ccc2c(c1)[C@@]1(C)CCN(CC3CC3)C(C2)[C@@H]1C`, the AD50 (Rattus norvegicus [3]) was “inactive” and the ED50 (Mus musculus [1]) was 1.3 mg/kg.
In the case of `C[C@H]1C2Cc3ccc(NCC4CC4)cc3[C@@]1(C)CCN2CC1CC1.Cl`, the ED50 (Mus musculus [1]) was 0.7 mg/kg and the AD50 (Rattus norvegicus [2]) was 8 mg/kg.
